SIRT5 inh = blocks human SIRT5 desuccinylation of peptide; Q9NXA8; Purified SirT5, succinyl-peptide AMC, trypsin-coupled fluorescence; inhibition, % at 15 µM; 330,000 compounds, 1.1% hits; in the data active means inhibition above about 15%; inconclusive means no clear call, values can overlap the other calls
Target sequence (Q9NXA8 whole entry, looked up): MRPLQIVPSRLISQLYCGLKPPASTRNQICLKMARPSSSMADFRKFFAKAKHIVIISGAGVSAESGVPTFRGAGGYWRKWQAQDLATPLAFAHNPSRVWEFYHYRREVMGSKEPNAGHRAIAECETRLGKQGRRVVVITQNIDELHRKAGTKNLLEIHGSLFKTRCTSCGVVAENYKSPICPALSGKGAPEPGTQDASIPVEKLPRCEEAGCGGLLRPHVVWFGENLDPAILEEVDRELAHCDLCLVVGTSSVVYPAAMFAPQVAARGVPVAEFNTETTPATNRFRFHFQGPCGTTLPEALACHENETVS
Xi reactivation = X-chromosome reactivation activator. XiGFP mouse fibroblasts, % GFP-positive cells imaging, 3 d; cells co-treated with 5-aza-dC sensitizer; scaled so ellipticine positive control = 100%. activation, % at 7.58 µM. 360,000 compounds, 0.055% hits;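 active means mean normalized replicate activation at least 10% and every replicate at or above 10%; inconclusive means only one of the two criteria met; inactive means mean below 10% and not all replicates reach 10%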;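 further: 0% = median of on-plate neutral control wells and 100% = ellipticine 6 µM median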
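System: 68-5-11 XiGFP fibroblast line | Buffer or medium: DMEM containing 5-aza-dC | Compound: Single point | Times: Compounds 3 days, fix/stain 15 min at room temperature | Benchmarks: Positive control ellipticine, 6 µM final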
DENV2 CPE rescue = inhibitors of DENV2 cytopathic effect | CPE inhibition, % at 9.99 µM | 350,000 compounds, 1.7% hits | DENV2-infected cells, cytopathic effect rescue, plate reader; in the data active means CPE inhibition above about 20%, passing the limit was not always enough; inconclusive means no clear call, values can overlap the other calls; tested in BHK-21 cells;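 further: 0% = median of neutral control wells and 100% = median of positive control wells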
FGF22 binding = FGF22 (human) thermal shift binding | recombinant FGF22 thermal shift, SYPRO orange fluorescence; percent of sucrose octasulfate shift, DMSO zero | 340,000 compounds, 1.5% hits | Q9HCT0 | activity (Tm shift, normalised), % at 9.99 µM;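 active means mean Tm shift, scaled 0 neutral to 100 positive control, at about 1.3% or above, every replicate too, limit read from the data; inconclusive means no clear call, values can overlap the other calls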
Target sequence (Q9HCT0 whole entry, looked up): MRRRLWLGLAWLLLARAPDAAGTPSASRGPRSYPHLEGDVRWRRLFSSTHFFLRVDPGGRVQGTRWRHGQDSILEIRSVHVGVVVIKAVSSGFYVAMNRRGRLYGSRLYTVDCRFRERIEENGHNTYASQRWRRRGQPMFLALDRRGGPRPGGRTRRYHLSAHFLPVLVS
ARNT-TACC3 inh = ARNT/TACC3 interaction disruption; Q9Y6A5; AlphaScreen His-ARNT PAS-B/GST-TACC3 binding, luminescence; TACC3 fragment carries E629A point mutation; inhibition, % at 9.99 µM; 390,000 compounds, 0.66% hits;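 active means mean inhibition of replicates at least 50% and at least half of replicates each reaching 50%; inconclusive means half or more replicates reach 50% but mean below 50%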;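 further: 0% = complete ARNT plus TACC3 wells and 100% = ARNT alone without TACC3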
FN deposition inh = fibronectin deposition inhibition; inhibition, % at 12.6 µM; 350,000 compounds, 0.086% hits; AH1F fibroblasts, Alexa488-fibronectin deposition fluorescence, overnight; AID 743247;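 active means mean inhibition across replicates of 30% or more, regardless of how many single replicates reach that level; inconclusive means mean under 30% yet at least half of replicates reach 30%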;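 further: positive control wells lacked labelled fibronectin entirely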
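Measured by – fluorescence 485/525 nm · System – AH1F fibroblast monolayer, labelled fibronectin deposition · Amount – 10000 cells per well · Buffer or medium – serum-reduced DMEM (2% serum) · Doses – single dose, pinned · Also added – fluorescent fibronectin at 24 nM final · Schedule – 1 h cell attachment, overnight exposure to compound and label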
* hit, by the source's call; ? = inconclusive; nt = no result given; ! = not confirmed by another sample. This is a sample that favours compounds with a hit; in the whole collection about 3.8% have one here.

SMILES	SIRT5 inh	Xi reactivation	DENV2 CPE rescue	FGF22 binding	ARNT-TACC3 inh	FN deposition inh
C[C@@H]1CN([C@H](C)CO)C(=O)c2cccc(NC(=O)c3cnccn3)c2O[C@H]1CN(C)CC1CCCCC1	0	0	1	0	4	nt
CCC(=NCCc1ccc(OC)c(OC)c1)c1ccccc1O	0	0	?	0	27	0
CN(CC(=O)O)Cc1oc(CO)cc(=O)c1O	nt	0	11	44*	-14	1
C[C@@H]1CN([C@@H](C)CO)C(=O)CCCn2nncc2CO[C@H]1CN(C)Cc1cccc2c1OCCCO2	-2	0	45*!	0	-7	8
COC(=O)[C@]1(Cc2ccccc2)N[C@H](CN(C)C(=O)COc2ccccc2)[C@@H]2C(=O)N(C)C(=O)[C@@H]21	nt	0	-4	43*	2	-7
COc1ccc([C@H]2C[C@H](O)[C@@H](n3cc(COC(=O)c4ccccc4)nn3)CN2CC2CCCCC2)cc1	-3	0	20*	0	nt	nt
CCCNC(=O)[C@H]1[C@H](CO)[C@H]2Cn3c(cccc3=O)[C@@H]1N2Cc1cc(F)ccc1F	8	1	-7	0	-2	nt
O=C(N/N=C/c1ccc(OCc2ccccc2)cc1)c1ccncc1	-1	0	1	0	0	1
O=S(=O)(c1ccccc1)N1CC2(C1)[C@H](c1ccccc1)[C@@H](CO)N2CC1CCOCC1	-2	0	36*	0	nt	2
C[C@@H]1CN([C@@H](C)CO)C(=O)c2cc(NS(=O)(=O)c3cccs3)ccc2O[C@H]1CN(C)C(=O)NC1CCCCC1	nt	0	nt	nt	nt	-2
Cc1noc(C)c1NC(=O)N(C)C[C@@H]1Oc2ncc(C#CCN(C)C)cc2C(=O)N([C@@H](C)CO)C[C@@H]1C	-17	0	25*	0	-10	-4
C[C@@H]1CN([C@@H](C)CO)C(=O)c2cccc(NS(=O)(=O)c3ccc(Cl)cc3)c2O[C@H]1CN(C)S(=O)(=O)c1cn(C)cn1	nt	0	nt	nt	nt	nt
C[C@@H]1CN([C@@H](C)CO)C(=O)c2cc(NC(=O)C3CC3)ccc2O[C@@H]1CN(C)S(=O)(=O)c1cn(C)cn1	25*	0	8	0	-15	nt
C[C@H](CO)N1C[C@H](C)[C@@H](CN(C)C(=O)Nc2ccc(F)cc2)Oc2c(NS(C)(=O)=O)cccc2C1=O	-2	-1	2	0	-5	14
O=S(=O)(c1ccc(NC(=S)NN=Cc2ccccc2O)cc1)N1CCCCC1	-1	1	3	0	46*	14
CCC(=O)N1CC2(C1)[C@H](c1ccc(-c3ccc(F)cc3)cc1)[C@H](CO)N2C(C)=O	0	0	1	0	nt	1
CN(C)c1nc(Cl)nc(N(C#N)CCOc2ccccc2)n1	0	0	6	43*	-6	16
COc1ccc(C(=O)NC(=S)NCC2CCCO2)cc1 (configuration not stated)	nt	nt	nt	nt	3	nt
Cc1[nH]c2ccccc2c1/C=N\NC(=O)c1ccccc1Cl	nt	0	-5	43*	nt	-11
O=C(N[C@H]1CC[C@H](CCNS(=O)(=O)c2ccc(Cl)cc2)O[C@H]1CO)c1cnccn1	32*	0	9	0	-3	nt
COc1cccc(NC(=O)N2CC(=O)N3[C@H](C2)[C@@H](c2ccc(C#CCC4CCCC4)cc2)[C@@H]3CO)c1	21*	0	-7	0	nt	-12
CCOc1cc(NC(=S)NCc2ccccc2)c(OCC)cc1NC(=O)C(C)C	-3	0	?	0	-1	-5
CC(C)N1CCN(Cc2cc(F)ccc2-n2cccn2)CC1CCO (configuration not stated)	20*	0	13	0	-7	-3
CC(=O)c1ccc(NC(=S)NN2C(C)CCCC2C)cc1 (configuration not stated)	2	0	2	43*	-5	-5
CCCCCCn1c(=O)n2n(c1=O)[C@@H]1CN(S(=O)(=O)c3ccc(C)cc3)C[C@]1(O)[C@@H](OC(=O)NCc1ccccc1)C2	20*	0	-8	0	nt	-4
SMILES	SIRT5 inh	Xi reactivation	DENV2 CPE rescue	FGF22 binding	ARNT-TACC3 inh	FN deposition inh
O=C(Nc1ccccc1C(=O)O)c1cccc(NC(=O)c2ccco2)c1	-1	0	2	nt	5	-7
COCC#Cc1ccc2c(c1)O[C@@H](CN(C)CC1CCCC1)[C@H](C)CN([C@@H](C)CO)S2(=O)=O	24*	0	10	0	2	2
Cc1ccc(NC(=O)c2sc(=S)n(-c3cc(C)ccc3F)c2N)cc1	-1	0	5	43*	-2	-7
Cc1noc(C)c1NC(=O)N(C)C[C@H]1Oc2ccc(NS(=O)(=O)c3cn(C)cn3)cc2CC(=O)N([C@@H](C)CO)C[C@@H]1C	3	-1	0	0	nt	-12
O=C1NN(c2ccc(Cl)c(Cl)c2)C(=O)/C1=C/c1ccc(-c2ccccc2C(=O)O)o1	13	0	5	0	23	5
C[C@@H]1CN([C@H](C)CO)C(=O)c2cc(NC(=O)Cn3cnnn3)ccc2O[C@H]1CN(C)C(=O)Nc1ccccc1	3	1	14	0	-4	nt
O=C(CSc1nc(=O)n2ccccc2n1)N1N=C(c2cccs2)CC1c1ccc(F)cc1 (configuration not stated)	1	0	60*	-1	-6	10
Cc1ccc(-n2nc3c(=O)n(CC(=O)NCc4cccs4)nc(C)c3c2C)cc1	0	0	54*	0	15	-3
Cc1cccc(-c2ccc([C@H]3[C@H]4CN(S(=O)(=O)c5cccc(C)c5)CCCCN4[C@H]3CO)cc2)c1	13	0	29*	18*	14	nt
Cc1noc(C)c1S(=O)(=O)Nc1ccc2c(c1)CC(=O)N([C@H](C)CO)C[C@H](C)[C@@H](CN(C)Cc1ccc(C(=O)Nc3ccccc3N)cc1)O2	9	-1	40*	0	nt	nt
COc1cc(S(=O)(=O)Nc2ccc3cn[nH]c3c2)ccc1Cl	2	0	3	44*	0	11
CC(=O)c1ccc(N(CC(=O)NC2CCCC2)C(=O)c2csnn2)cc1	-5	0	8	44*	-3	-5
CC(C)(C)c1ccccc1OCCCCCn1ccnc1	-7	0	7	44*	-21	-19
CC1(C)CC(=O)C2=C(C1)Nc1cc3c(cc1C2c1ccc2c(c1)OCO2)OCO3 (configuration not stated)	nt	0	38*	0	3	9
CN(C)CC(=O)NC[C@H]1N[C@@H](CO)[C@H]1c1ccc(-c2cccc(C#N)c2)cc1	-4	1	25*	0	-1	-7
COc1ccc(S(=O)(=O)N(C)C[C@@H]2Oc3ccc(NC(=O)Nc4ccc(F)cc4)cc3C(=O)N([C@@H](C)CO)C[C@H]2C)cc1	7	-1	14	0	11	nt
O=C(Nc1cccn(Cc2c(Cl)cccc2Cl)c1=O)c1ccccc1Cl	-18	nt	nt	nt	nt	-10
CCC(=O)NC[C@@H]1N[C@@H](CO)[C@H]1c1ccc(-c2cccc(C#N)c2)cc1	0	0	2	0	-5	6
CO[C@H]1CN(C)C(=O)c2cc(NC(=O)C3CC3)ccc2OC[C@H](C)N(CC2CC2)C[C@H]1C	-2	0	-4	0	-6	nt
COC(=O)C[C@@H]1CC[C@@H]2[C@H](COc3ccc(NC(=O)c4ccc(C(F)(F)F)cc4)cc3C(=O)N2C)O1	-1	0	?	0	1	9
O=C(c1ccc(F)cc1)N1CC(=O)N2[C@H](C1)[C@@H](c1ccc(C#CC3CCCCC3)cc1)[C@@H]2CO	-4	0	10	nt	nt	nt
Cc1cccc(C)c1NC(=O)CN(C)c1ccc(C(F)(F)F)cn1	1	0	3	43*	1	-17
Cn1c(Cn2c(=O)sc3ccccc32)nnc1SCC(=O)NCc1ccc2c(c1)OCO2	nt	0	-7	0	nt	-24

Screening results (PubChem BioAssay)
